Results collected from several papers.
Compare with care: the assays were run in different laboratories.
Organism: Escherichia coli
Effect on: microbial growth

N=C(N)c1cccc(OCc2ccccc2COc2cccc(C(=N)N)c2)c1 — MIC (broth dilution; BW25113): > 200 µg/mL
O=C(Nc1ccc([N+](=O)[O-])cc1F)c1ccccc1O — MIC (broth dilution; ATCC25922): > 64 µg/mL
O=[N+]([O-])c1ccc(-c2nc3cc(F)ccc3[nH]2)o1 — MIC (broth dilution; ATTC25922): 4 µg/mL
CC(C)Oc1c(NC(=O)c2ccc(NC(=O)[C@H](CC(N)=O)NC(=O)c3ccc(NC(=O)c4ccc(NC(=O)c5ccc([N+](=O)[O-])cc5)cc4)cc3)cc2)ccc(C(=O)Nc2ccc(C(=O)O)cc2)c1O — MIC (DSM1116): 0.5 µg/mL
COc1c(C)c(OC(=O)c2ccc(C)cc2)c(C)c(O)c1C(=O)/C=C/c1ccccc1 — MIC (broth dilution; ATCC25922): 5000 µg/mL
CC(=O)Nc1ccc(C(=O)Nc2ccc(C(=O)N[C@@H](CC(N)=O)C(=O)Nc3ccc(C(=O)Nc4ccc(C(=O)Nc5ccc(C(=O)O)cc5)c(O)c4OC(C)C)cc3)cc2)cc1 — MIC (DSM1116): 16 µg/mL
Clc1ccc(Cn2c(-c3ccc(Cl)cc3)nc3ccccc32)cc1 — MIC (broth dilution; ATCC25922): 16 µg/mL
N=C(N)c1ccc(OCc2cccc(COc3ccc(C(=N)N)cc3)c2)cc1 — MIC (broth dilution; W3110): 100 µg/mL
COc1c(C)c(OC(C)=O)c(C)c(O)c1C(=O)/C=C/c1ccccc1 — MIC (broth dilution; ATCC25922): 5000 µg/mL
CC(NCCCN)c1cc2cc(Br)ccc2[nH]1 (centres unmarked) — MIC (broth dilution; ATCC25922): 128 µg/mL
COc1c(C)c(OC)c2c(c1C)OC(c1ccccc1)CC2=O (centres unmarked) — MIC (broth dilution; ATCC25922): 5000 µg/mL
CC(C)COc1c(NC(=O)c2ccc(NC(=O)[C@H](CC(N)=O)NC(=O)c3ccc(NC(=O)c4ccc(C#N)cc4)cc3)cc2)ccc(C(=O)Nc2ccc(C(=O)O)cc2)c1O — MIC (DSM1116): 0.25 µg/mL
C[C@H](CCC(=O)NCCCNCCCCNCCCN)[C@H]1CC[C@H]2[C@@H]3CC[C@@H]4C[C@H](O)CC[C@]4(C)[C@H]3CC[C@]12C — MIC (broth dilution; MG1655; 20 h): 128 µg/mL
Cc1ccc(C)n1-c1ccc(-c2nnc(-c3ccc(O)cc3)[nH]2)cc1 — MIC (broth dilution; ATCC10536; 18 h): 250 µg/mL
N=C(N)c1ccc(OCCCCCCCCCOc2ccc(C(=N)N)cc2)cc1 — MIC (broth dilution; BW25113): > 25 µg/mL
CNc1cccc2cc(C(=O)NCCc3cccc(C(=O)O)c3)c(=O)[nH]c12 — MIC (broth dilution; ATCC25922): > 64 µg/mL
c1ccc2c(-c3nc4ccccc4[nH]3)c3ccccc3cc2c1 — MIC (broth dilution; ATCC25922): 64 µg/mL
CC(C)Oc1c(NC(=O)c2ccc(NC(=O)[C@H](CC(N)=O)NC(=O)c3ccc(NC(=O)c4ccc(F)cc4)cc3)cc2)ccc(C(=O)Nc2ccc(C(=O)O)cc2)c1O — MIC (DSM1116): 0.5 µg/mL
Fc1ccc(NCc2ccc(Oc3ccccn3)cc2)cc1 — MIC: > 12.5 µg/mL
N=C(N)c1ccc(OCc2cc(Br)cc(COc3ccc(C(=N)N)cc3)c2)cc1 — MIC (broth dilution; W3110): 100 µg/mL
Cc1ccc(C)n1-c1ccc(-c2nnc(-c3c(Cl)cccc3Cl)[nH]2)cc1 — MIC (broth dilution; ATCC10536; 18 h): 62.5 µg/mL
Cc1ccc2nc(-c3ccc(Cl)cc3)[nH]c2c1 — MIC (broth dilution; ATCC25922): 256 µg/mL
CCCCCCC/C=C/C(=O)N1C(=O)/C(=C(/C)O)C(=O)C1Cc1ccc(O)cc1 (centres unmarked) — MIC (K12; K12): > 200 µg/mL
COc1cc(C(=O)Nc2ccc(C(=O)N[C@@H](CC(N)=O)C(=O)Nc3ccc(C(=O)Nc4ccc(C(=O)Nc5ccc(C(=O)O)cc5)c(O)c4OC(C)C)cc3)cc2)ccc1C#N — MIC (DSM1116): < 0.03 µg/mL
O=[N+]([O-])c1ccc(O)c2ncccc12 — MIC (broth dilution; ATCC35218): 4 µg/mL
O=C(Cc1ccc(O)c(O)c1)NCCCCCCCC[P+](c1ccccc1)(c1ccccc1)c1ccccc1.[Br-] — MIC (broth dilution; ATCC25922; 18 h): > 32 µg/mL
N=C(N)c1ccc(OCc2cc(COc3ccc(C(=N)N)cc3)cc(-c3ccccc3)c2)cc1 — MIC (broth dilution; ATCC25922): 100 µg/mL
C=CCn1c(-c2ccc(Cl)cc2)nc2ccc(C)cc21 — MIC (broth dilution; ATCC25922): 256 µg/mL
CCCCCCC#Cc1cncc(-c2nnc(SCc3ccc([N+](=O)[O-])o3)n2C)c1 — MIC: ≥ 20 µg/mL
CC(C)Oc1c(NC(=O)c2ccc(NC(=O)[C@H](CC(N)=O)NC(=O)c3ccc(NC(=O)c4cc(C#N)cn4C)cc3)cc2)ccc(C(=O)Nc2ccc(C(=O)O)cc2)c1O — MIC (DSM1116): ≤ 0.03 µg/mL
CC(=O)Nc1ncc([N+](=O)[O-])s1 — MIC: < 50 µM
O=C(O)c1cn(C2CC2)c2cc(N3CCNCC3)c(F)cc2c1=O — MIC (broth dilution; 24 h): 4.72 µM
Cc1ccc2nc(-c3ccc([N+](=O)[O-])cc3)n(Cc3ccc(Cl)cc3)c2c1 — MIC (broth dilution; ATCC25922): 64 µg/mL
O=C(Nc1ccc2c(c1)OC(F)(F)O2)Nc1ccc(Cl)c(C(F)(F)F)c1 — MIC (CFT073): > 100 µM
CCCCCCC/C=C/C(=O)N1C(=O)/C(=C(\O)c2ccc(O)cc2)C(=O)C1CC(C)C (centres unmarked) — MIC (K12; K12): > 200 µg/mL
Clc1ccc(-c2nc3ccccc3n2Cc2ccccc2)cc1Cl — MIC (broth dilution; ATCC25922): 64 µg/mL
N=C(N)c1ccccc1OCc1ccccc1COc1ccccc1C(=N)N — MIC (broth dilution; BW25113): > 200 µg/mL
C[C@@H](O)[C@H]1C(=O)N2C(C(=O)O)=C(S[C@@H]3CN[C@H](C(=O)N(C)C)C3)[C@H](C)[C@H]12 — MIC (broth dilution; KCTC1682; 16 h): 0.5 µM
CCCCCCC/C=C/C(=O)N1C(=O)/C(=C(/C)O)C(=O)C1CCCCN (centres unmarked) — MIC (K12; K12): > 200 µg/mL
N=C(N)c1ccc(OCc2ccc(Br)cc2COc2ccc(C(=N)N)cc2)cc1 — MIC (BW25113): ≥ 100 µg/mL
Clc1ccccc1NCc1ccc(Oc2ccccn2)cc1 — MIC: > 25 µg/mL
Cc1ccc(C)n1-c1ccc(-c2nnc(-c3cccc([N+](=O)[O-])c3)[nH]2)cc1 — MIC (broth dilution; ATCC10536; 18 h): 250 µg/mL
CC1(C)S[C@@H]2[C@H](NC(=O)[C@H](N)c3ccccc3)C(=O)N2[C@H]1C(=O)O — MIC (broth dilution; ATCC25922): 4 µg/mL
O=C1NN=C(N=Cc2ccccc2O)C1=NNn1c(-c2ccccc2)nc2ccccc2c1=O — MIC (broth dilution; 24 h): 55.4 µM
C=CCn1c(-c2ccc([N+](=O)[O-])cc2)nc2ccc(C)cc21 — MIC (broth dilution; ATCC25922): 64 µg/mL
O=C(CCc1cc(O)c(O)c(O)c1)NCCCCCCCC[P+](c1ccccc1)(c1ccccc1)c1ccccc1.[Br-] — MIC (broth dilution; ATCC25922; 18 h): > 32 µg/mL
N=C(N)c1ccc(OCc2ccc(-c3ccccc3)cc2COc2ccc(C(=N)N)cc2)cc1 — MIC (broth dilution; W3110): > 200 µg/mL
Cc1cc(C#N)ccc1C(=O)Nc1ccc(C(=O)N[C@@H](CC(N)=O)C(=O)Nc2ccc(C(=O)Nc3ccc(C(=O)Nc4ccc(C(=O)O)cc4)c(O)c3OC(C)C)cc2)cc1 — MIC (DSM1116): 0.5 µg/mL
CCCCCCCCCCCC(=O)Oc1c(C)c(O)c(C(=O)/C=C/c2ccccc2)c(OC)c1C — MIC (broth dilution; ATCC25922): 5000 µg/mL
Fc1ccccc1NCc1ccc(Oc2ccccn2)cc1 — MIC: > 25 µg/mL
CC(C)Oc1c(NC(=O)c2ccc(NC(=O)[C@H](CC(N)=O)NC(=O)c3ccc(NC(=O)C(C)Oc4ccccc4)cc3)cc2)ccc(C(=O)Nc2ccc(C(=O)O)cc2)c1O (some centres unmarked) — MIC (DSM1116): > 64 µg/mL
Cc1c(CN(C)C(=O)/C=C/c2cnc3c(c2)CC(NC(=O)OC(C)(C)C)C(=O)N3)oc2ccccc12 (centres unmarked) — MIC (broth dilution; MG1655; clinical isolate): > 32 µg/mL
Clc1ccc(-c2nc3ccccc3[nH]2)c(Cl)c1 — MIC (broth dilution; ATCC25922): 128 µg/mL
